Experimental data taken from ChEMBL document CHEMBL1139431, “Synthesis of both enantiomers of hydroxypipecolic acid derivatives equivalent to 5-azapyranuronic acids and evaluation of their inhibitory activities against glycosidases” (Bioorg Med Chem, 2008).

What was measured:
[1] = test system: Beta-hexosaminidase (Homo sapiens); assay: Inhibition of human Placental beta-N-acetylglucosaminidase at 1000 uM
[2] = Inhibition of bovine kidney beta-N-acetylglucosaminidase at 1000 uM; assay type: functional; conditions: Bos taurus
How it was run: (§1)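 β-N-Acetylglucosaminidase from bovine kidney, pH 4.5. The substrate is a p-nitrophenyl glycoside at 2 mM, with an appropriate amount of enzyme in a 1 mL mixture. The reaction is quenched with 2 mL of 400 mM Na₂CO₃, and p-nitrophenol is measured at 400 nm.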

Bos taurus = species: Bos taurus; assay: Inhibition of bovine liver beta-glucuronidase at 1000 uM
How it was run: (§2)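 Enzyme from bovine liver, run at pH 5.0. A p-nitrophenyl glycoside substrate (2 mM) is used in a 1 mL reaction with an appropriate amount of enzyme. Termination is by 2 mL of 400 mM Na₂CO₃, with spectrophotometric detection of liberated p-nitrophenol at 400 nm.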

[3] = target: T1, Alpha-N-acetylgalactosaminidase (Gallus gallus) (UniProt Q90744); assay: Inhibition of chicken liver alpha-N-acetylgalactosaminidase at 1000 uM
T1 sequence (whole entry): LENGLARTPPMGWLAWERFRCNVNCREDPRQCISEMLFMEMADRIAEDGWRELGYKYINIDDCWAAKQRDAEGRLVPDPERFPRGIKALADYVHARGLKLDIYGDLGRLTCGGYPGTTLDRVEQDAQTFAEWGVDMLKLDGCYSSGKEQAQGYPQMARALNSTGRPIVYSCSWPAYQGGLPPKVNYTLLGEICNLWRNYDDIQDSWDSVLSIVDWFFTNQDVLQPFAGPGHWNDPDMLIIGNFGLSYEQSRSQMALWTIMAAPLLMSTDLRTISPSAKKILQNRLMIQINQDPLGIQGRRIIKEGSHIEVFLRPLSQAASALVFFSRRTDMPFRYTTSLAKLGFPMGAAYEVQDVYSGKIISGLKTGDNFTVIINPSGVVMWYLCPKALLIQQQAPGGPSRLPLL
How it was run: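 Chicken liver α-N-acetylgalactosaminidase at pH 4.0. The reaction (1 mL) holds 2 mM p-nitrophenyl glycoside and an appropriate amount of enzyme. It is stopped by 2 mL of 400 mM Na₂CO₃, and p-nitrophenol release is quantified at 400 nm.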

Escherichia coli = assay: Inhibition of Escherichia coli beta-glucuronidase at 1000 uM
How it was run: (§3)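 E. coli β-glucuronidase assayed at pH 6.8 in a 1 mL mixture containing 2 mM p-nitrophenyl glycoside substrate and an appropriate amount of enzyme. The reaction is stopped with 2 mL of 400 mM Na₂CO₃, and released p-nitrophenol is read at 400 nm.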

[4] = target: Beta-hexosaminidase (Homo sapiens); assay: Inhibition of human Placental beta-N-acetylglucosaminidase
[5] = Inhibition of bovine kidney beta-N-acetylglucosaminidase; parameters: species or system Bos taurus
How it was run: as §1

[6] = Inhibition of bovine liver beta-glucuronidase; parameters: species or system Bos taurus
How it was run: as §2

[7] = Inhibition of Escherichia coli beta-glucuronidase
How it was run: as §3

Row | Compound | inhibition [1] [%] | inhibition at 1000 µM [2] [%] | inhibition (Bos taurus) [%] | inhibition [3] [%] | inhibition (Escherichia coli) [%] | IC50 [4] [µM] | IC50 [5] [µM] | IC50 [6] [µM] | IC50 [7] [µM] | Ki [7] [µM]
1 | O=C(O)[C@@H]1NCC=C[C@@H]1O | 14 | 0.8 | 10 | 1.3 | 0.9 | – | – | – | – | –
2 | O=C(O)[C@H]1NC[C@H](O)[C@H](O)[C@H]1O | 7.6 | 5.5 | 8.8 | 21 | 2.3 | – | – | – | – | –
3 | O=C(O)[C@@H]1NC[C@H](O)[C@H](O)[C@H]1O | 39 | 18 | 12 | 4.4 | 2.6 | – | – | – | – | –
4 | O=C(O)[C@H]1NC[C@@H](O)[C@H](O)[C@H]1O | 6.3 | 4.8 | 17.5 | 4.2 | 2.6 | – | – | – | – | –
5 | O=C(O)[C@@H]1NCC=C[C@H]1O | 14 | 15 | 0.2 | 3.2 | 0.9 | – | – | – | – | –
6 | O=C(O)[C@H]1NCCC[C@@H]1O | 36 | 38 | 0.89 | 5.2 | 31 | – | – | – | – | –
7 | O=C(O)[C@H]1NCC=C[C@H]1O | 17 | 7.3 | 8.6 | 0.2 | 3.3 | – | – | – | – | –
8 | O=C(O)[C@@H]1NC[C@@H](O)[C@H](O)[C@@H]1O | 0.8 | 0.5 | 7.1 | 10 | 6.3 | – | – | – | – | –
9 | O=C(O)[C@@H]1NC[C@@H](O)[C@@H](O)[C@@H]1O | 2.1 | 1.7 | 9.4 | 7.2 | 1.2 | – | – | – | – | –
10 | O=C(O)[C@H]1NC[C@H](O)[C@H](O)[C@@H]1O | 26 | 14 | 2.1 | 4.5 | 0.6 | – | – | – | – | –
11 | O=C(O)[C@@H]1NC[C@@H](O)[C@H](O)[C@H]1O | 50 | 11 | 2.7 | 1.3 | 5.4 | – | – | – | – | –
12 | O=C(O)[C@H]1NCCC[C@H]1O | 30 | 20 | 0.18 | 2.5 | 24 | – | – | – | – | –
13 | O=C(O)[C@H]1NC[C@@H](O)[C@H](O)[C@@H]1O | 42 | 17 | 20 | 11 | 1.1 | – | – | – | – | –
14 | O=C(O)[C@@H]1NCCC[C@H]1O | 25 | 32 | 0.62 | 1.3 | 20 | – | – | – | – | –
15 | O=C(O)[C@@H]1NC[C@H](O)[C@@H](O)[C@H]1O | 42 | 27 | 6.8 | 4 | 5.2 | – | – | – | – | –
16 | O=C(O)[C@@H]1NCCC[C@@H]1O | 46 | 47 | 15 | 3.2 | 23 | – | – | – | – | –
17 | O=C(O)[C@H]1NCC=C[C@@H]1O | 60 | 58 | 19 | 25 | 2 | 750 | 720 | – | – | –
18 | O=C(O)[C@H]1NC[C@H](O)[C@@H](O)[C@H]1O | 2.6 | 1.9 | 87 | 31 | 21 | – | – | 86 | – | –
19 | O=C(O)[C@@H]1NC[C@H](O)[C@@H](O)[C@@H]1O | 5.4 | 4.4 | 15.8 | 3.4 | 4.2 | – | – | – | – | –
20 | O=C(O)[C@@H]1NC[C@@H](O)[C@@H](O)[C@H]1O | 26 | 10 | 3.1 | 8.2 | 1.3 | – | – | – | – | –
21 | O=C(O)[C@H]1NC[C@@H](O)[C@@H](O)[C@@H]1O | 28 | 0.5 | 14 | 3.8 | 1 | – | – | – | – | –
22 | O=C(O)[C@H]1NC[C@H](O)[C@@H](O)[C@@H]1O | 43 | 13 | 95 | 0.2 | 72 | – | – | 70 | 215 | 400
